Published values collected from several papers.

SMILES	cell line	assay	setting	quantity	value
N#CSCCCCOc1ccc2c(-c3ccccc3)cc(=O)oc2c1	SW1573	cell growth or viability, SRB		GI50	25 µM
CCCCCCCCCCCCCCCCCCOc1ccccc1CC(=O)OCC[N+](C)(C)C	NCI-H23	cell growth or viability, SRB	10 µM	inhibition	59.8%
COCCC(=O)Nc1ccccc1/N=c1\cc(-c2ccc3c(c2)OCO3)oc2ccccc12	MOLM-13	cell growth or viability, CCK-8	1 µM	inhibition	6.03%
CC(C)C[C@H](NC(=O)[C@H](Cc1ccccc1)NC(=O)c1cnccn1)B(O)O	CHP-212	cell growth or viability, SRB	41.15 nM	viability	90.7%
O=C(Nc1ccccc1/N=c1\cc(-c2ccc3c(c2)OCO3)oc2ccccc12)N1CCNCC1	MOLM-13	cell growth or viability, CCK-8	1 µM	inhibition	1.47%
CCCCCCCCCCCCCCCCCCOc1ccc(CC(=O)OCC[N+]2(C)CCCCC2)cc1	NCI-H23	cell growth or viability, SRB	10 µM	inhibition	13.3%
C#Cc1cccc(Nc2ncnc3cc(OCCOC)c(OCCOC)cc23)c1	Bel-7402	cell growth or viability, MTT	48 h	IC50	> 20 µM
COc1ncnc(C2CC2)c1-c1ncc2cnn(Cc3ccc(-c4nc(C(F)(F)F)cn4C(C)C)cc3)c2n1	CHP-212	cell growth or viability, SRB	25 µM	viability	76.7%
Oc1cccc(-c2nc(N3CCOCC3)c3oc4ncccc4c3n2)c1	MOLM-13	cell growth or viability, CCK-8	1 µM	inhibition	14.3%
CCNNC(=O)c1ccc(CN(CC(=O)NCc2ccccc2)C(=O)c2ccc(N(C)C)cc2)cc1	A2780cisR	cell growth or viability, MTT	72 h	IC50	4.62 µM
NCCC(=O)Nc1ccccc1/N=c1\cc(-c2ccc3nc(N)oc3c2)oc2ccccc12	MOLM-13	cell growth or viability, CCK-8	1 µM	inhibition	60.4%
O=C(C[C@@H](C(F)F)n1ccc(F)n1)N1CCC(O)(Cn2cnc3c(cnn3-c3ccc(F)cc3)c2=O)CC1	CHP-212	cell growth or viability, SRB	27.43 nM	viability	72.4%
CCCCCCCCCCCCCCCCCCOc1ccccc1CC(=O)OCC[N+]1(C)CCCCC1	NCI-H23	cell growth or viability, SRB	10 µM	inhibition	70.2%
Cc1cc(=O)oc2cc(OCCCCSC#N)ccc12	SW1573	cell growth or viability, SRB		GI50	0.63 µM
COc1cccc2c1C(=O)c1c(O)c3c(c(O)c1C2=O)C[C@@](O)(C(=O)CO)C[C@@H]3O[C@H]1C[C@H](N)[C@H](O)[C@H](C)O1	CHP-212	cell growth or viability, SRB	0.3704 µM	viability	19.4%
CCCCCCCCCCCCCCCCCCOc1ccc(CC(=O)OCCC[N+](C)(C)C)cc1	NCI-H23	cell growth or viability, SRB	10 µM	inhibition	18.9%
CC(=O)O[C@H]1C(=O)[C@@]2(C)[C@H]([C@H](OC(=O)c3ccccc3)[C@]3(O)C[C@H](OC(=O)[C@H](O)[C@@H](NC(=O)c4ccccc4)c4ccccc4)C(C)=C1C3(C)C)[C@]1(OC(C)=O)CO[C@@H]1C[C@@H]2O	CHP-212	cell growth or viability, SRB	0.1235 µM	viability	21.3%
CCCCCCCCCCCCCCCCCCOc1cccc(CC(=O)OCC[N+]2(C)CCCCC2)c1	NCI-H23	cell growth or viability, SRB	10 µM	inhibition	16.1%

SMILES	cell line	assay	setting	quantity	value
NCCCCC(=O)Nc1ccccc1/N=c1\cc(-c2ccc3c(c2)OCO3)oc2ccccc12	MOLM-13	cell growth or viability, CCK-8	1 µM	inhibition	-0.26%
O=C(N[C@@H](CSCc1ccc([N+](=O)[O-])cc1)C(=O)NO)c1ccccc1	NCI-H1573	cell growth or viability, MTT	48 h	IC50	2.37 µM
COCCC(=O)Nc1ccccc1/N=c1\cc(-c2ccc3nc(N)oc3c2)oc2ccccc12	MOLM-13	cell growth or viability, CCK-8	1 µM	inhibition	2.66%
CNCc1ccc(-c2cc(-c3nc(-c4ccc(S(=O)(=O)C(C)C)cc4)cnc3N)on2)cc1	CT26	cell growth or viability, ATP luminescence	48 h	IC50	1.98 µM
CNC(=O)c1cc(Oc2ccc(NC(=O)Nc3ccc(Cl)c(C(F)(F)F)c3)cc2)ccn1	Bel-7402	cell growth or viability, MTT	48 h	IC50	5.06 µM
COC(=O)[C@H]1[C@@H](O)[C@@]2(O)c3c(OC)cc(O[C@@H]4O[C@@H]([C@H](O)CO)CO[C@H]4OC)cc3O[C@@]2(c2ccc(OC)cc2)[C@@H]1c1ccccc1	C6661	cell growth or viability, MTS	72 h	IC50	0.005 µM
CCCCCCCCCCCCCCCCCCOc1cccc(CC(=O)OCC[N+]2(C)CCCC2)c1	NCI-H23	cell growth or viability, SRB	10 µM	inhibition	24.6%
C[C@@H]1COCCN1c1cc(C2([S@](C)(=N)=O)CC2)nc(-c2cc[nH]c3nccc2-3)n1	CT26	cell growth or viability, ATP luminescence	48 h	IC50	8.64 µM
CCCCCCCCCCCCCCCCCCOCC(COP(=O)([O-])OCC[N+](C)(C)C)OC (centres unmarked)	NCI-H23	cell growth or viability, SRB	10 µM	inhibition	10.9%
C(=N\Nc1cc(N/N=C/c2ccc3ccccc3n2)nc(-c2ccccc2)n1)/c1ccc2ccccc2n1	Bel-7402	cell growth or viability, MTT	48 h	IC50	10.2 µM
CCc1nc(C(N)=O)c(Nc2ccc(N3CCC(N4CCN(C)CC4)CC3)c(OC)c2)nc1NC1CCOCC1	MOLM-13	cell growth or viability	72 h	GI50	0.032 µM
CCCCCCCCCCCCCCCCCCOc1cccc(CC(=O)OCC[N+](C)(C)C)c1	NCI-H23	cell growth or viability, SRB	10 µM	inhibition	11%
Nc1ccccc1/N=c1\cc(-c2ccc3c(c2)OCO3)oc2ccccc12	MOLM-13	cell growth or viability, CCK-8	1 µM	inhibition	5.39%
[NH2][Pt]([NH2])([Cl])[Cl]	NCI-H1573	cell growth or viability, MTT	48 h	IC50	75.8 µM
Cc1cnc(CNC(=O)c2c(=O)c3ccc(N4CCCN(C)CC4)nc3n3c2sc2ccccc23)cn1	C6661	cell growth or viability, MTS	72 h	IC50	0.5 µM
NCCC(=O)Nc1ccc(/N=c2\cc(-c3ccc4c(c3)OCO4)oc3ccccc23)cc1	MOLM-13	cell growth or viability, CCK-8	1 µM	inhibition	3.6%
C=C(C)[C@@H]1CC[C@]2(C)CC[C@]3(C)[C@H](CC[C@@H]4[C@@]5(C)CC[C@H](O)C(C)(C)[C@@H]5CC[C@]43C)[C@@H]12	SIM-A9	NO release, inhibitor, Griess	106.7 µM, LPS-stimulated	inhibition	1.81%
